ChEMBL document CHEMBL5724801, “EUbOPEN Chemogenomics Library - Multiplex” (2024)
Several values for one entry are separate records, joined by “and”; a condition that tells them apart may be missing. Identical values can stand only once.

System: HEK-293T
Assay: Multiplex assay against HEK293T
Type: toxicity, cell-based
Conditions: human, 12 h, 1 µM, compound concentration 1 uM
In short: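 On a CQ1 microscope at 37°C and 5% CO2, live cells were imaged after compound addition. They had been stained at seeding with Hoechst33342, BioTracker Green Microtubule Cytoskeleton Dye, MitoTracker Red and Annexin V Alexa Fluor 680. CellPathfinder machine-learning gating assigned cells to Hoechst high-intensity objects or normal cells, normal cells to healthy, pyknosed or fragmented nuclei, and pyknosed cells to mitotic or apoptotic. Tubulin, mitochondrial-mass and membrane-permeability phenotypes are per cents of healthy-nucleus cells.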

SMILES	Population Apoptotic (%)	Population Fragmented Nuclei (%)	Population Healthy Nuclei (%)	Population Hoechst High Intensity Objects (%)	Population Membrane Permeable-Phenotype (%)	Population Mitochondria Different-Phenotype (%)	Population Mitotic Cells (%)	Population Normal (%)	Population Pyknosed Nuclei (%)	Population Tubulin-Different-Phenotype (%)
Cc1cc(-c2ccc3c(c2)CC[C@H]3N2CC3(CCN(C(=O)Cc4cn5cc(C)sc5n4)CC3)C2)ncn1 [PF-5190457]	36% and 47%	5% and 8%	83% and 72%	5% and 10%	0	40% and 53%	63% and 52%	94% and 89%	11% and 19%	25% and 22%
N#Cc1c(N)nc(SCc2csc(-c3ccc(Cl)cc3)n2)c(C#N)c1-c1ccc(OCCO)cc1 [CAPADENOSON]	36% and 54%	6%	79% and 80%	8% and 4%	0	59% and 60%	63% and 45%	91% and 95%	13% and 12%	44% and 34%

Same assay, conditions: human, 12 h, 1 µM, compound concentration 1 uM

SMILES	Total Cell Count
Cc1cc(-c2ccc3c(c2)CC[C@H]3N2CC3(CCN(C(=O)Cc4cn5cc(C)sc5n4)CC3)C2)ncn1 [PF-5190457]	418 and 258
N#Cc1c(N)nc(SCc2csc(-c3ccc(Cl)cc3)n2)c(C#N)c1-c1ccc(OCCO)cc1 [CAPADENOSON]	373 and 375

Same assay, conditions: human, 12 h, 10 µM, compound concentration 10 uM

SMILES	Population Apoptotic (%)	Population Fragmented Nuclei (%)	Population Healthy Nuclei (%)	Population Hoechst High Intensity Objects (%)	Population Membrane Permeable-Phenotype (%)	Population Mitochondria Different-Phenotype (%)	Population Mitotic Cells (%)	Population Normal (%)	Population Pyknosed Nuclei (%)	Population Tubulin-Different-Phenotype (%)
Cc1cc(-c2ccc3c(c2)CC[C@H]3N2CC3(CCN(C(=O)Cc4cn5cc(C)sc5n4)CC3)C2)ncn1 [PF-5190457]	40% and 54%	9% and 3%	75% and 80%	11% and 8%	0%	53% and 70%	60% and 45%	88% and 91%	14% and 16%	37% and 40%
N#Cc1c(N)nc(SCc2csc(-c3ccc(Cl)cc3)n2)c(C#N)c1-c1ccc(OCCO)cc1 [CAPADENOSON]	57% and 70%	7% and 6%	75% and 73%	12% and 14%	0% and 1%	82% and 85%	42% and 29%	87% and 85%	17% and 20%	62% and 63%

Same assay, conditions: human, 12 h, 10 µM, compound concentration 10 uM

SMILES	Total Cell Count
Cc1cc(-c2ccc3c(c2)CC[C@H]3N2CC3(CCN(C(=O)Cc4cn5cc(C)sc5n4)CC3)C2)ncn1 [PF-5190457]	455 and 322
N#Cc1c(N)nc(SCc2csc(-c3ccc(Cl)cc3)n2)c(C#N)c1-c1ccc(OCCO)cc1 [CAPADENOSON]	307 and 388

Same assay, conditions: human, 24 h, 1 µM, compound concentration 1 uM

SMILES	Population Apoptotic (%)	Population Fragmented Nuclei (%)	Population Healthy Nuclei (%)	Population Hoechst High Intensity Objects (%)	Population Membrane Permeable-Phenotype (%)	Population Mitochondria Different-Phenotype (%)	Population Mitotic Cells (%)	Population Normal (%)	Population Pyknosed Nuclei (%)	Population Tubulin-Different-Phenotype (%)
Cc1cc(-c2ccc3c(c2)CC[C@H]3N2CC3(CCN(C(=O)Cc4cn5cc(C)sc5n4)CC3)C2)ncn1 [PF-5190457]	21% and 45%	8% and 11%	77% and 78%	2% and 7%	0% and 1%	24% and 35%	78% and 54%	97% and 92%	13% and 9%	16% and 11%
N#Cc1c(N)nc(SCc2csc(-c3ccc(Cl)cc3)n2)c(C#N)c1-c1ccc(OCCO)cc1 [CAPADENOSON]	36% and 37%	5% and 7%	76% and 79%	6% and 4%	2% and 0%	38% and 44%	63% and 62%	93% and 95%	17% and 12%	34% and 23%

Same assay, conditions: human, 24 h, 1 µM, compound concentration 1 uM

SMILES	Total Cell Count
Cc1cc(-c2ccc3c(c2)CC[C@H]3N2CC3(CCN(C(=O)Cc4cn5cc(C)sc5n4)CC3)C2)ncn1 [PF-5190457]	549 and 352
N#Cc1c(N)nc(SCc2csc(-c3ccc(Cl)cc3)n2)c(C#N)c1-c1ccc(OCCO)cc1 [CAPADENOSON]	450 and 456

Same assay, conditions: human, 24 h, 10 µM, compound concentration 10 uM

SMILES	Population Apoptotic (%)	Population Fragmented Nuclei (%)	Population Healthy Nuclei (%)	Population Hoechst High Intensity Objects (%)	Population Membrane Permeable-Phenotype (%)	Population Mitochondria Different-Phenotype (%)	Population Mitotic Cells (%)	Population Normal (%)	Population Pyknosed Nuclei (%)	Population Tubulin-Different-Phenotype (%)
Cc1cc(-c2ccc3c(c2)CC[C@H]3N2CC3(CCN(C(=O)Cc4cn5cc(C)sc5n4)CC3)C2)ncn1 [PF-5190457]	25% and 36%	10% and 5%	75% and 81%	5% and 6%	1% and 0%	28% and 51%	74% and 63%	94% and 93%	14% and 13%	30% and 23%
N#Cc1c(N)nc(SCc2csc(-c3ccc(Cl)cc3)n2)c(C#N)c1-c1ccc(OCCO)cc1 [CAPADENOSON]	65% and 73%	8% and 4%	68%	14% and 13%	0%	94% and 89%	34% and 26%	85% and 86%	22% and 26%	62% and 61%

Same assay, conditions: human, 24 h, 10 µM, compound concentration 10 uM

SMILES	Total Cell Count
Cc1cc(-c2ccc3c(c2)CC[C@H]3N2CC3(CCN(C(=O)Cc4cn5cc(C)sc5n4)CC3)C2)ncn1 [PF-5190457]	638 and 425
N#Cc1c(N)nc(SCc2csc(-c3ccc(Cl)cc3)n2)c(C#N)c1-c1ccc(OCCO)cc1 [CAPADENOSON]	319 and 391

Same assay, conditions: human, 48 h, 1 µM, compound concentration 1 uM

SMILES	Population Apoptotic (%)	Population Fragmented Nuclei (%)	Population Healthy Nuclei (%)	Population Hoechst High Intensity Objects (%)	Population Membrane Permeable-Phenotype (%)	Population Mitochondria Different-Phenotype (%)	Population Mitotic Cells (%)	Population Normal (%)	Population Pyknosed Nuclei (%)	Population Tubulin-Different-Phenotype (%)
Cc1cc(-c2ccc3c(c2)CC[C@H]3N2CC3(CCN(C(=O)Cc4cn5cc(C)sc5n4)CC3)C2)ncn1 [PF-5190457]	25% and 39%	14% and 12%	79% and 80%	1% and 3%	1%	18% and 21%	74% and 60%	98% and 96%	5% and 6%	9% and 10%
N#Cc1c(N)nc(SCc2csc(-c3ccc(Cl)cc3)n2)c(C#N)c1-c1ccc(OCCO)cc1 [CAPADENOSON]	31% and 32%	10% and 11%	79% and 80%	4% and 3%	1% and 2%	32% and 23%	68% and 67%	95% and 96%	10% and 8%	23% and 18%

Same assay, conditions: human, 48 h, 1 µM, compound concentration 1 uM

SMILES	Total Cell Count
Cc1cc(-c2ccc3c(c2)CC[C@H]3N2CC3(CCN(C(=O)Cc4cn5cc(C)sc5n4)CC3)C2)ncn1 [PF-5190457]	873 and 531
N#Cc1c(N)nc(SCc2csc(-c3ccc(Cl)cc3)n2)c(C#N)c1-c1ccc(OCCO)cc1 [CAPADENOSON]	621 and 787

Same assay, conditions: human, 48 h, 10 µM, compound concentration 10 uM

SMILES	Population Apoptotic (%)	Population Fragmented Nuclei (%)	Population Healthy Nuclei (%)	Population Hoechst High Intensity Objects (%)	Population Membrane Permeable-Phenotype (%)	Population Mitochondria Different-Phenotype (%)	Population Mitotic Cells (%)	Population Normal (%)	Population Pyknosed Nuclei (%)	Population Tubulin-Different-Phenotype (%)
Cc1cc(-c2ccc3c(c2)CC[C@H]3N2CC3(CCN(C(=O)Cc4cn5cc(C)sc5n4)CC3)C2)ncn1 [PF-5190457]	24% and 46%	14% and 13%	77% and 78%	2% and 4%	0	27% and 32%	76% and 53%	97% and 95%	8%	20%
N#Cc1c(N)nc(SCc2csc(-c3ccc(Cl)cc3)n2)c(C#N)c1-c1ccc(OCCO)cc1 [CAPADENOSON]	66% and 63%	11% and 12%	68% and 73%	12% and 10%	0	89% and 88%	33% and 36%	87% and 89%	20% and 14%	67% and 64%

Same assay, conditions: human, 48 h, 10 µM, compound concentration 10 uM

SMILES	Total Cell Count
Cc1cc(-c2ccc3c(c2)CC[C@H]3N2CC3(CCN(C(=O)Cc4cn5cc(C)sc5n4)CC3)C2)ncn1 [PF-5190457]	927 and 520
N#Cc1c(N)nc(SCc2csc(-c3ccc(Cl)cc3)n2)c(C#N)c1-c1ccc(OCCO)cc1 [CAPADENOSON]	406 and 423
